Screening data as filed in PubChem BioAssay.
CTSL1 counter = Fasciola hepatica cathepsin L1 inhibitors, primary screen, counter-screen for PFM18AAP inhibitor project, biochemical, QFRET, fluorogenic peptide substrate; 0.49% of 300,000 active; inhibition, % at 5.96 µM; recombinant F. hepatica cathepsin L1, Z-Leu-Arg-MCA fluorescence; AID 1906, 2009;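 active = inhibition above the mean of all tested compounds plus 3 SD, set per screening campaign, cut at about 17% in these data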
SENP1 inh = human SENP1 catalytic domain inhibitors, primary screen, biochemical, FRET, uHTS; Sentrin-specific protease 1 (Homo sapiens), Q9P0U3; inhibition, % at 10 µM; recombinant SENP1 catalytic domain, CyPet-SUMO1-YPet FRET cleavage; 0.21% of 360,000 active; AID 624204, 2012;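 active = inhibition at least 30% at 10 µM, raw YFP signal under a set limit, fluorescence ratio 0.5 to 1.5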
Target sequence (Q9P0U3 419-644 limits assumed): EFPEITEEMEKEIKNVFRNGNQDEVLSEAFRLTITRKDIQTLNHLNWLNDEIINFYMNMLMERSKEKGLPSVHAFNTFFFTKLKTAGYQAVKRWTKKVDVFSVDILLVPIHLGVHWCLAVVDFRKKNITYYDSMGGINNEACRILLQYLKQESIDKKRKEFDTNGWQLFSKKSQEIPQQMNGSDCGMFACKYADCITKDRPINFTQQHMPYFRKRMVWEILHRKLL
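system = hSENP1 catalytic domain, recombinant | reagent = SFCypet-SUMO1-SFYpet substrate at 25 nM | doses = one dose per compound, 10 µM, 0.5% DMSO | incubation = enzyme reaction for 50 min at room temperature, dark | measured by = FRET, CFP and YFP emission | controls = no-enzyme low, enzyme-DMSO high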
HDAC3 inhib = HDAC3 deacetylase inhibitors, primary screen, biochemical, fluorescence, cell-free homogeneous. inhibition, % at 8.3 µM. 0.15% of 320,000 active. AID 2718, 2010. recombinant HDAC3, fluorogenic peptide/trypsin coupled. Histone deacetylase 3 (Homo sapiens), O15379; in the data active = inhibition above about 26%, passing the limit was not always enough; inconclusive = no clear call, values can overlap the other calls
Target sequence (O15379 whole entry, looked up): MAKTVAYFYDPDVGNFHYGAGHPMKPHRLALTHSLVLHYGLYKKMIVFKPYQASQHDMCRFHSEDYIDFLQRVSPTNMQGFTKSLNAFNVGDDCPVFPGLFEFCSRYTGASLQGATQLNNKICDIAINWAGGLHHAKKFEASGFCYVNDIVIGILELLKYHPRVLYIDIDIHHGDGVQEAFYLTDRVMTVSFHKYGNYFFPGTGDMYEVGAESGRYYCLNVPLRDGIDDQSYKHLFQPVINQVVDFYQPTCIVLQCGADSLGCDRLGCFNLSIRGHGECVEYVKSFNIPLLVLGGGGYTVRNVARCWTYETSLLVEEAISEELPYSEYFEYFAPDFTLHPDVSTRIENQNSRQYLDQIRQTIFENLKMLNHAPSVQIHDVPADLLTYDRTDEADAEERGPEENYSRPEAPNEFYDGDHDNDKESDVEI
M18AAP inhibitor = PfM18AAP inhibitors, malaria aminopeptidase, primary screen, biochemical, QFRET, recombinant enzyme; M18 aspartyl aminopeptidase (Plasmodium falciparum 3D7); H-Glu-NHMec fluorogenic cleavage; inhibition, % at 7.35 µM; 1.2% of 290,000 active;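 active = inhibition above the campaign mean inhibition over all tested compounds plus 3 SD, cut at about 28% in these data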
AHR activator = AHR activators, primary screen, cell-based, luminescence, luciferase reporter, human; 2.5% of 320,000 active; Aryl hydrocarbon receptor (Homo sapiens), P35869; AHR-responsive luciferase reporter cells; activation, % at 5 µM; in the data active = activation above about 47%
FXN GAA850 act = FXN promoter activators, primary screen, cell-based, luciferase luminescence, HEK293 lucGAA850. activation, % at 6 µM. 0.56% of 360,000 active. HEK293 lucGAA850 FXN promoter luciferase reporter, 24 h; percent of 10 µM SAHA response;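 active = activation above the average of all compounds screened plus 3 SD, cutoff fixed separately per campaign, cut at about 7.5% in these data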
Each line names hits and unclear results; the compound was inactive in the other large screens. An excerpt weighted towards active compounds, which were near 4.2% of everything screened.

Cc1nn(-c2nc3ccccc3s2)c(N)c1-c1ccc(Cl)cc1	AHR activator 76.8
CC(=O)c1c(C)[nH]c(C(=O)Nc2cccc(C)c2C)c1C	AHR activator 55
CCN(CC)S(=O)(=O)c1ccc2nc(NC(=O)c3cccs3)sc2c1	AHR activator 71.6
COc1ccc(C(=O)N/N=C/c2ccc(OC)c(COc3ccccc3)c2)cc1	none
O=C(COC(=O)C12CC3CC(CC(C3)C1)C2)Nc1ccc([N+](=O)[O-])cc1Cl	none
Cc1c(C(=O)Nc2ccc(F)cc2)c2ccccn2c1CCc1ccncc1	AHR activator 90
COc1cc(NC(=O)COc2ccc(Cl)cc2)ccc1-c1cc2ccccc2oc1=O	AHR activator 55.2
CCc1ccc(-c2nc(CS(=O)CC(=O)O)c(C)o2)cc1 (centres undefined)	none
CC(=O)Nc1ccc(NC(=O)CSc2nc3c([nH]c4ccccc43)c(=O)n2-c2ccccc2F)cc1	AHR activator 58
O=C(CSC1=NNC(c2ccccn2)S1)Nc1ccc(C(F)(F)F)cc1 (centres undefined)	AHR activator 53
CC(=O)Cc1nsc(NC(=O)c2ccc(COc3ccccc3C)o2)n1	none
CC(C)Cc1nc(SCc2cccnc2)c2c(=O)n(C)c(=O)n(C)c2n1	none
O=S1(=O)NC2c3ccccc3CC2O1 (centres undefined)	none
O=C(Nc1ccc(-c2nc3ccccc3o2)cc1)c1ccc(N2CCOCC2)c([N+](=O)[O-])c1	AHR activator 54.5
Cc1nc2nc(SCC(=O)c3cccc([N+](=O)[O-])c3)[nH]c2cc1Br	AHR activator 57
CC(=O)Nc1ccc2nc(NC(=O)c3cccs3)sc2c1	AHR activator 58.2
COCCNC(=O)C1(C)Cc2c(-c3ccc(N(C)C)cc3)ccnc2O1 (centres undefined)	none (no result: CTSL1 counter, HDAC3 inhib, M18AAP inhibitor, AHR activator)
CC(C)(C)c1cc(NC(=O)CCl)n(-c2ccccc2)n1	CTSL1 counter 57 (no result: HDAC3 inhib)
OCCN(CCO)c1ncnc2c1oc1ccc(Br)cc12	AHR activator 71.5
O=C(/C=C/c1ccco1)Nc1ccc2c(c1)OCO2	AHR activator 72
CC(C)c1c(C(=O)Nc2ccccc2)c(-c2ccccc2)c(-c2ccc(F)cc2)n1CC[C@@H](O)C[C@@H](O)CC(=O)O	none (no result: CTSL1 counter, HDAC3 inhib, M18AAP inhibitor, AHR activator)
COc1cc(NC(=O)c2ccc(F)cc2)c(OC)cc1NC(=O)CN1CCCCC1	none
CN=c1sc2ccccc2n1CC(O)c1ccccc1 (centres undefined)	AHR activator 63.1
N#C/C(=C\c1cccc(Br)c1)C(=O)N1CCCCC1	M18AAP inhibitor 29.7
COc1ccc(NC(=O)C2CCN(S(=O)(=O)c3cccc4nonc34)CC2)c(OC)c1	none
COc1ccc(OC)c(S(=O)(=O)Nc2cc(C)on2)c1	none
CC(C)OCCCNC(=O)CCCC(=O)Nc1ccc(OCCc2ccccc2)cc1	none
O=C(CNC(=O)c1ccccc1)OC(C(=O)c1ccccc1)c1ccccc1 (centres undefined)	CTSL1 counter 18
CCOC(=O)/C=C/C(=O)NNC(=O)c1ccccc1Cl	CTSL1 counter 45.9
COc1cccc2cc(CC(=O)c3ccccc3)c(=O)oc12	none
COc1cc(NC(=O)c2cccc(Cl)c2)c(OC)cc1NC(=O)CN1CCCCC1	AHR activator 71
COc1ccccc1CNC(=O)Cn1nc(C)c([N+](=O)[O-])c1C	none (no result: M18AAP inhibitor)
CC(=O)Nc1ccc(NC(=O)CNC(=O)COc2ccccc2)cc1	none
C#CCOCCOCCOCCNc1nc(N2CCN(C(=O)[C@H]([C@@H](C)CC)n3cc([C@@H](N)Cc4ccc(O)cc4)nn3)CC2)nc(N2CCN(C(=O)[C@H](CCCCN)n3cc([C@@H](N)CC(C)C)nn3)CC2)n1	CTSL1 counter 28 (no result: SENP1 inh, FXN GAA850 act)
CC(=O)N1CCOc2ccc(S(=O)(=O)N3CCC(C)CC3)cc21	none
O=C1C(=O)N(Cc2ccccc2)C(=O)N1CCN1C(=O)c2ccccc2C1=O	none
O=C(Nc1nccs1)C1Cc2ccccc2CN1S(=O)(=O)c1ccc(F)cc1 (centres undefined)	HDAC3 inhib inconclusive, AHR activator 64
CN(C)c1ccc(/C=C2\SC(N3CCCCC3)=NC2=O)cc1	none
COc1cc2c(cc1NC(=O)COC(=O)CNC(=O)c1ccccc1)oc1ccccc12	CTSL1 counter 24.2
CN(C)c1nc(N(C)C)c2cnn(C)c2n1	none (no result: CTSL1 counter, HDAC3 inhib, M18AAP inhibitor, AHR activator)
COc1cc(Br)cc(/C=N/NC(=O)Cc2ccc(C(F)(F)F)cc2[N+](=O)[O-])c1O	AHR activator 50.5
CNC(=O)/C(C#N)=C/c1c(N2CCCCCC2)nc2c(C)cccn2c1=O	none
CCO/C=C1\N=C(c2ccc(F)cc2)OC1=O	CTSL1 counter 36.3 (no result: HDAC3 inhib)
CC(=O)Nc1nnc(CSCc2ccccc2F)s1	none
Clc1ccc(Cl)c2sc(N3CCCC3)nc12	none
Cc1ccc(S(=O)(=O)NC(=O)NCCc2ccccc2)cc1	none
O=C(C1CCCN(S(=O)(=O)c2cc(Cl)ccc2Cl)C1)N1CCCC1 (centres undefined)	none
Oc1cccc(/C=N/NC(=S)NCCN2CCOCC2)c1O	M18AAP inhibitor 28.9
Clc1cccc(N/N=C(\Cc2nc3ccccc3[nH]2)c2ccccc2)c1	AHR activator 64.1 (no result: HDAC3 inhib)
COc1ccc(S(=O)(=O)NC2CCCC2)cc1Cl	none
Cc1ccccc1NS(=O)(=O)c1ccc(NS(=O)(=O)c2cccs2)cc1	none
CCN(CC)Cc1c(C)[nH]c2ccc(NC(C)=O)cc2c1=O	none (no result: CTSL1 counter, HDAC3 inhib, M18AAP inhibitor, AHR activator)
CC(=O)c1cc(NC(=O)c2ccccc2)c(=O)oc1C	none
COc1ccc(OC)c(N/C(N)=N/c2nc(C)cc(C)n2)c1	AHR activator 66
CN1OC[C@@H]2CN(C(=O)Nc3ccccc3)[C@H](c3ccc(N4CCCCC4)cc3)C[C@@H]21	none (no result: CTSL1 counter, HDAC3 inhib, M18AAP inhibitor, AHR activator, FXN GAA850 act)
O=C(Nc1ncccc1O)c1ccc(Oc2ccccc2)cc1	HDAC3 inhib 56.3
COc1ccccc1NC(=O)CC1Nc2ccccc2NC1=O (centres undefined)	AHR activator 56
CSc1nc2[nH]ncc2c(=O)n1-c1ccccc1	M18AAP inhibitor 61
CN(c1ccccc1)S(=O)(=O)c1cccc(NC(=O)C2CCCO2)c1 (centres undefined)	none (no result: CTSL1 counter, M18AAP inhibitor)
CC1CC(C)(C)CC2(C1)NC(=O)N(CC(=O)Nc1ccc(N3CCCCC3)cc1)C2=O (centres undefined)	none
Cc1ccc([C@@H]2CC=C(C(=O)O)[C@H](c3cccc(F)c3)N2S(=O)(=O)c2ccccc2C)cc1	none (no result: CTSL1 counter, M18AAP inhibitor)
Cc1cc(C)c(C#N)c(OCC(=O)c2ccccc2)n1	AHR activator 52
Fc1ccc(-c2noc(-c3ccc4c(c3)CCO4)n2)cc1	AHR activator 62
